ChEMBL document CHEMBL4196093, “Small-Molecule Activator of UNC-51-Like Kinase 1 (ULK1) That Induces Cytoprotective Autophagy for Parkinson's Disease Treatment” (J Med Chem, 2018)
pEC50: −log10 of the molar value.

Tests used:
[1] = molecular target: T1, Serine/threonine-protein kinase ULK1 (Homo sapiens, UniProt O75385); test: (§1) Induction of human recombinant N-terminal GST tagged-ULK1 (1 to 649 residues) kinase activity expressed in baculovirus infected insect Sf9 cells using MBP as substrate after 60 mins by ADP-glo assay
T1 sequence (O75385 whole entry): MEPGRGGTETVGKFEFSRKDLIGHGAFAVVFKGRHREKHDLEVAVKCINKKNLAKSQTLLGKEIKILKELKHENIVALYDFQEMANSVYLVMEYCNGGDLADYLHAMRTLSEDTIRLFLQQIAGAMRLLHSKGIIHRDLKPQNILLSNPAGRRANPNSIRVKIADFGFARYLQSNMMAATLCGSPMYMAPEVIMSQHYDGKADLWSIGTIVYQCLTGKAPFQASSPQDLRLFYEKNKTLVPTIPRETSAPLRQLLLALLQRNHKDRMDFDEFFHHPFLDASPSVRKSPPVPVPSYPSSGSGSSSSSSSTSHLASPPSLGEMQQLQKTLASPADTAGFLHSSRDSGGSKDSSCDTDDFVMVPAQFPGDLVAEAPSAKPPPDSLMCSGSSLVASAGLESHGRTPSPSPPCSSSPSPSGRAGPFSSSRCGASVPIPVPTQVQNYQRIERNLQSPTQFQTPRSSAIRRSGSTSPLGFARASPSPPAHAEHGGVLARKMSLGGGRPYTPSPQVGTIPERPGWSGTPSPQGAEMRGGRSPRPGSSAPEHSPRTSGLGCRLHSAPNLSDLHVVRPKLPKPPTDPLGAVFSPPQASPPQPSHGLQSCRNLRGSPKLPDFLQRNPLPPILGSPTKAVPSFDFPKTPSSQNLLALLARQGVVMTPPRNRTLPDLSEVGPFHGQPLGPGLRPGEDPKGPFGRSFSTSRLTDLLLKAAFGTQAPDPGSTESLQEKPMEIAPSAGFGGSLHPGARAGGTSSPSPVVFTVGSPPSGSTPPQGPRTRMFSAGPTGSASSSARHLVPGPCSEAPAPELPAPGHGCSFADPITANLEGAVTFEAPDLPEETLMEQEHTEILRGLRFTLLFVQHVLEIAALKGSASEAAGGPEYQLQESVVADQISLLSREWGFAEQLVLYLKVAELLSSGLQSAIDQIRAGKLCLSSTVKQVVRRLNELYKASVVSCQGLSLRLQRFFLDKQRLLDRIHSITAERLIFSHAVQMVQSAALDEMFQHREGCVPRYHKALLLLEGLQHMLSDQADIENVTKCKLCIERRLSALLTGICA
Outline: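 ULK1 (10 ng) incubated with MBP (0.1 µg/µl)/10 µM ATP and a compound concentration series in Tris pH 7.5/MgCl2/DTT/BSA buffer for 60 min at room temperature. ADP-Glo luminescence read. EC50 derived from the curve; Emax normalized to maximal response of the reference activator.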

[2] = molecular target: T2, Serine/threonine-protein kinase ULK1 (Homo sapiens) (UniProt O75385); test: as §1, with “cells at 100 nM” for “cells”, “assay relative to (R)-2-(3-(3,5-Bis(trifluoromethyl)phenyl)thioureido)-N-(2,4-difluorophenyl)-2-phenylacetamide” for “assay”
T2 sequence (whole entry): T1 sequence (O75385 whole entry)
Outline: (§2)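 Recombinant human ULK1 (10 ng) with MBP (0.1 µg/µl)/10 µM ATP and compound at 100 nM in 40 mM Tris pH 7.5, 20 mM MgCl2, 50 µM DTT, 0.1 mg/ml BSA. Incubated 60 min at room temperature; ADP-Glo luminescence read. Three independent experiments, mean ± SEM.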

[3] = molecular target: T2, Serine/threonine-protein kinase ULK1 (Homo sapiens); test: Induction of human recombinant N-terminal GST tagged-ULK1 (1 to 649 residues) kinase activity expressed in baculovirus infected insect Sf9 cells at 100 nM using MBP as substrate after 60 mins by ADP-glo assay relative to control; outline: as §2
[4] = molecular target: T2, Serine/threonine-protein kinase ULK1 (Homo sapiens); test: Induction of ULK1-mediated autophagy in human SH-SY5Y cells at 1 uM after 6 hrs by MDC-staining based flow cytometric analysis relative to control; assay type: cell-based
Outline: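 Autophagy scored as percentage of MDC-positive SH-SY5Y cells by flow cytometry after 1 µM compound; mean ± SEM.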

| Compound | pEC50 [1] | fold change (FC) [2] | Activity [3] [%] | Activity [4] [%] |
| --- | --- | --- | --- | --- |
| Clc1ccc(CO[C@@H](Cn2ccnc2)c2ccc(Cl)cc2Cl)cc1 | 6.58 | 0.324 |  |  |
| O=C(Nc1ccc(F)cc1F)[C@H](NCCc1ccc(F)cc1)c1ccccc1 | 7.39 | 0.742 | 202 | 30.1 |
| CN1CCN(CC(OC(=O)c2ccc3c(c2)OCO3)c2ccccc2)CC1 (stereo not given) | 7.26 | 0.692 | 197 | 14.7 |
| Cc1ccccc1NC(=O)[C@H](NC(=S)Nc1cc(C(F)(F)F)cc(C(F)(F)F)c1)c1ccccc1 |  |  | 205 | 43.1 |
| Cc1ccccc1NC(=O)[C@H](NCCc1cccc2ccccc12)c1ccccc1 |  |  | 137 | 11 |
| O=C(Nc1cccc(Cl)c1)N[C@@H](C(=O)Nc1cc(F)ccc1F)c1ccccc1 |  |  | 159 | 24.7 |
| COc1ccc(NC(=O)N[C@@H](C(=O)N[C@H](C)c2ccccc2)c2ccccc2)cc1 |  |  | 145 | 19.2 |
| COc1ccc(CCN[C@@H](C(=O)Nc2ccccc2C)c2ccccc2)cc1OC |  |  | 147 | 18.1 |
| Cc1ccccc1NC(=O)[C@H](NC(=O)Nc1ccccc1Cl)c1ccccc1 |  |  | 30.4 | 36.8 |
| COc1ccc(N2CCN(CC(OC(=O)c3ccc(-c4ccccc4)cc3)c3ccccc3)CC2)cc1 (stereo not given) |  |  | 147 | 9.2 |
| O=C(Nc1cc(F)ccc1F)[C@H](NC(=S)Nc1ccccc1)c1ccccc1 |  |  | 197 | 39.4 |
| Cc1cccc(C)c1NC(=O)N[C@@H](C(=O)Nc1cc(F)ccc1F)c1ccccc1 |  |  | 147 | 24.9 |
| C[C@@H](NC(=O)[C@H](NC(=S)Nc1cc(C(F)(F)F)cc(C(F)(F)F)c1)c1ccccc1)c1ccccc1 |  |  | 178 | 32.9 |
| COc1ccc(CCNC(=O)N[C@@H](C(=O)Nc2cccc(Cl)c2)c2ccccc2)cc1OC |  |  | 168 | 31.1 |
| O=C(Nc1ccc(F)cc1F)[C@H](NCCc1cccc2ccccc12)c1ccccc1 |  |  | 168 | 26.2 |
| COc1ccc(N2CCN(CC(OC(=O)c3ccc(C)cc3)c3ccccc3)CC2)cc1 (stereo not given) |  |  | 139 | 4.51 |
| CN1CCN(CC(OC(=O)c2ccccc2)c2ccccc2)CC1 (stereo not given) |  |  | 156 | 9.59 |
| CN1CCN(CC(OC(=O)c2ccc(-c3ccccc3)cc2)c2ccccc2)CC1 (stereo not given) |  |  | 142 | 7.41 |
| CN1CCN(CC(OC(=O)c2ccccc2F)c2ccccc2)CC1 (stereo not given) |  |  | 149 | 6.56 |
| CN1CCN(CC(OC(=O)c2ccc3ncccc3c2)c2ccccc2)CC1 (stereo not given) |  |  | 181 | 12.5 |
| O=C(Nc1ccc(F)cc1F)[C@H](NCCc1ccc(Br)cc1)c1ccccc1 |  |  | 171 | 28.2 |
| CN(C)c1ccc(CCN[C@@H](C(=O)Nc2ccc(F)cc2F)c2ccccc2)cc1 |  |  | 149 | 20.2 |
| COc1ccc(CC(=O)OC(CN2CCN(C)CC2)c2ccccc2)cc1OC (stereo not given) |  |  | 139 | 6.22 |
